From ChEMBL document CHEMBL2010721, “Growth inhibition of Mycobacterium smegmatis by prodrugs of deoxyxylulose phosphate reducto-isomerase inhibitors, promising anti-mycobacterial agents” (Eur J Med Chem, 2012)
Values after ≈ are worked out from the molar mass of the structure shown. Active and inactive are the calls of the source. The rule behind the calls is not given here.

Tests used:
[1] = biological target: T1, 1-deoxy-D-xylulose 5-phosphate reductoisomerase (Mycobacterium smegmatis (strain ATCC 700084 / mc(2)155), UniProt A0QVH7); experiment: Inhibition of Mycobacterium smegmatis DSM 43756 ATCC 19420 N-terminal his-tagged DXR expressed in XL1-blue Escherichia coli using NADPH and DXP as substrate preincubated for 2 mins […]; parameters: species or system Mycolicibacterium smegmatis
T1 sequence (A0QVH7 whole entry): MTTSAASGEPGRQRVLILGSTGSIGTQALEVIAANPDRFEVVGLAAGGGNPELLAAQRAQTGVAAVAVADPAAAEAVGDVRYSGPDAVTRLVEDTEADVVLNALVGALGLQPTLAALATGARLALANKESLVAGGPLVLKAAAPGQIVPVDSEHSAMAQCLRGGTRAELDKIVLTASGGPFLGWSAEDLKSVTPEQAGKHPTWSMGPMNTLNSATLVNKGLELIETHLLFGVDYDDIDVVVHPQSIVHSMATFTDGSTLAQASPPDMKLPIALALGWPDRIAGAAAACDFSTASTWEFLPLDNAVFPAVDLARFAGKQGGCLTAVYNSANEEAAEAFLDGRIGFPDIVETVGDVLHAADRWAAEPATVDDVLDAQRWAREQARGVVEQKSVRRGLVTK
Summary of the method: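 N-terminal His-tagged M. smegmatis DXR, Ni²⁺-purified and kept in glycerol/NaCl buffer. Assay at 37 °C in 50 mM Tris/HCl pH 7.5 with 3 mM MgCl₂, 2 mM DTT, 0.15 mM NADPH and 0.5 mM DXP. Enzyme and inhibitor were preincubated 2 min with NADPH, then DXP started the reaction. Initial rates were read as A340 decrease. Inhibitor range was 0.1–0.6 or 0.2–2 µM. IC50 came from residual activity vs log concentration, mean of two determinations.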

[2] = system: Mycolicibacterium smegmatis; experiment: Antimycobacterial activity against Mycobacterium smegmatis at 400 nmol/disc after 24 hrs by paper disc diffusion method; type: functional
Summary of the method: (§1)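 M. smegmatis (grown at 37 °C) was spread from a tenfold-diluted overnight culture on agar plates containing yeast extract, malt extract, CaCO₃ and glucose. Compounds were dissolved at 100 mM in DMSO or water, and 4 µL was put on each 6 mm disc. Isoniazid was dissolved at 7.5 mM, and 2 µL was put on each disc. Inhibition zones were read after 24 h at 37 °C.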

Escherichia coli [3] = experiment: Antimycobacterial activity against Escherichia coli at 400 nmol/disc after 24 hrs by paper disc diffusion method; type: functional, organism-based
[4] = system: Mycolicibacterium smegmatis; experiment: Antimycobacterial activity against Mycobacterium smegmatis assessed as viability at 500 uM after 5 hrs by resazurin test; type: functional, organism-based
Summary of the method: (§2)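 A fresh M. smegmatis preculture was adjusted to McFarland 0.5. Then 0.2 mL went into 1.8 mL medium with inhibitor (final isoniazid 10–40 µM; other compound 250–1000 µM), shaken 24 h at 37 °C. Of this, 50 µL was added to 150 µL fresh medium, in duplicate, plus 0.01% resazurin. Plates were kept at 37 °C, and the blue-to-pink change was followed by eye for 12 h, with growth and sterile controls.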

[5] = system: Mycolicibacterium smegmatis; experiment: Antimycobacterial activity against Mycobacterium smegmatis assessed as viability at 250 uM after 15 mins by resazurin test; type: functional, organism-based; summary of the method: as §2
[6] = system: Mycolicibacterium smegmatis; experiment: Antimycobacterial activity against Mycobacterium smegmatis; type: functional
Escherichia coli [7] = experiment: Inhibition of Escherichia coli DXR at 1 uM
[8] = biological target: T2, 1-deoxy-D-xylulose 5-phosphate reductoisomerase (Mycobacterium smegmatis (strain ATCC 700084 / mc(2)155)) (UniProt A0QVH7); experiment: Inhibition of Mycobacterium smegmatis DSM 43756 ATCC 19420 N-terminal his-tagged DXR expressed in XL1-blue Escherichia coli using NADPH and DXP as substrate at 1 uM […]; conditions: Mycolicibacterium smegmatis
T2 sequence (whole entry): T1 sequence (A0QVH7 whole entry)

[9] = system: Mycobacterium tuberculosis; experiment: Antimycobacterial activity against Mycobacterium tuberculosis; type: functional
[10] = biological target: T1, 1-deoxy-D-xylulose 5-phosphate reductoisomerase (Mycobacterium smegmatis (strain ATCC 700084 / mc(2)155), UniProt A0QVH7); experiment: Inhibition of Mycobacterium smegmatis DXR; parameters: species or system Mycolicibacterium smegmatis
Summary of the method: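 His-tagged M. smegmatis DXR (N-terminal tag, expressed in E. coli, Ni2+ column purified) was pre-incubated with inhibitor and 0.15 mM NADPH for 2 min at 37 °C in 50 mM Tris/HCl pH 7.5, 3 mM MgCl2, 2 mM DTT. Reaction started with 0.5 mM DXP; initial rates from NADPH absorbance decrease at 340 nm. IC50 from residual activity versus log inhibitor concentration; mean of two independent determinations.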

[11] = system: Mycolicibacterium smegmatis; experiment: Antimycobacterial activity against Mycobacterium smegmatis at 15 nmol/disc after 24 hrs by paper disc diffusion method; type: functional; summary of the method: as §1
[12] = system: Mycolicibacterium smegmatis; experiment: Antimycobacterial activity against Mycobacterium smegmatis assessed as viability at 20 uM after 5 to 12 hrs by resazurin test; type: functional, organism-based; summary of the method: as §2
[13] = system: Mycolicibacterium smegmatis; experiment: Antimycobacterial activity against Mycobacterium smegmatis assessed as viability at 10 uM after 1 hr by resazurin test; type: functional, organism-based; summary of the method: as §2

SMILES	IC50 [1] [nM]	growth inhibition (GI) [2]	growth inhibition (GI) (Escherichia coli [3])	also measured
CN(O)C(=O)CCCP(=O)(O)O	410	inactive		
CC(C)(C)C(=O)OCOP(=O)(CCCC(=O)NO)OCOC(=O)C(C)(C)C		inactive	inactive	
O=C(CCCP(=O)(OCOC(=O)c1ccccc1)OCOC(=O)c1ccccc1)NO		inactive	inactive	
CCCC(=O)OCOP(=O)(CCCC(=O)N(C)O)OCOC(=O)CCC			inactive	growth inhibition (GI) [4]: Active; growth inhibition (GI) [5]: inactive; MIC [6]: 250 µM (≈ 99.3 µg/mL); diameter of the inhibition zone (DIZ) [2]: 23 mm; inhibition (Escherichia coli [7]): inactive; inhibition [8]: inactive
CCCC(=O)OCOP(=O)(CCCC(=O)NO)OCOC(=O)CCC		inactive	inactive	
CCCC(=O)OCOP(=O)(CCCN(O)C(C)=O)OCOC(=O)CCC		inactive	inactive	inhibition (Escherichia coli [7]): inactive; inhibition [8]: inactive
CCCC(=O)OCOP(=O)(CCCN(O)C=O)OCOC(=O)CCC		inactive	inactive	
CN(O)C(=O)CCCP(=O)(OCOC(=O)C(C)(C)C)OCOC(=O)C(C)(C)C			inactive	MIC [9]: 50 µg/mL (≈ 118 µM); diameter of the inhibition zone (DIZ) [2]: 15 mm
O=CN(O)CCCP(=O)(O)O [FOSMIDOMYCIN]	510	inactive		IC50 [10]: 80 nM
O=C(CCCP(=O)(O)O)NO	1480	inactive		
CC(=O)N(O)CCCP(=O)(O)O [FR-900098]	320	inactive		
CN(O)C(=O)CCCP(=O)(OCOC(=O)c1ccccc1)OCOC(=O)c1ccccc1			inactive	MIC [9]: 25 µg/mL (≈ 53.7 µM); diameter of the inhibition zone (DIZ) [2]: 11 mm
NNC(=O)c1ccncc1 [ISONIAZID]				diameter of the inhibition zone (DIZ) [11]: 29 mm; growth inhibition (GI) [12]: inactive; growth inhibition (GI) [13]: inactive; MIC [9]: 7 µg/mL (≈ 51 µM); MIC [6]: 10 µM (≈ 1.37 µg/mL)
